According to ChEMBL document CHEMBL5705892, “MK-2206, an allosteric Akt inhibitor, enhances antitumor efficacy by standard chemotherapeutic agents or molecular targeted drugs in vitro and in vivo” (Mol Cancer Ther, 2010):
The source made the active and inactive calls. No cut-off for these calls is given here.

Assays:
MDA-MB-468 [1] = test: Synergistic antiproliferative activity against human MDA-MB-468 cells assessed as combination index at ED75 measured after 96 hrs in presence of lapatinib by celltiter-glo assay; assay type: functional
[2] = Toxicity in human HCC70 cells xenografted CB17/icr SCID mouse at 120 mg/kg, po administered 3 times per week for 3 weeks starting 2 hrs post-lapatinib treatment and measured during compound dosing; assay type: organism-based; conditions: in vivo, 504 h
How it was run: (§1)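 HCC70 cells in 50% Matrigel/PBS injected s.c. into flank of female C.B-17/ICR-scid mice; dosing began after 3 wk, groups randomized at mean tumour 0.2 cm³ (n = 5). Lapatinib 100 mg/kg p.o. in distilled water, 5 d/wk for 3 wk; MK-2206 in 30% Captisol p.o. 3×/wk for 3 wk, given 2 h after lapatinib. Body weight and physical signs monitored throughout.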

NCI-H1993 = test: Synergistic antiproliferative activity against human NCI-H1993 cells assessed as combination index at ED25 to ED90 measured after 72 hrs in presence of gemcitabine by celltiter-glo assay; assay type: functional
NCI-H460 [3] = test: Synergistic antiproliferative activity against human NCI-H460 cells assessed as combination index at ED75 measured after 72 hrs in presence of 5-FU by celltiter-glo assay; assay type: functional
NCI-H460 [4] = test: Synergistic antiproliferative activity against human NCI-H460 cells assessed as combination index at ED75 measured after 72 hrs in presence of camptothecin by celltiter-glo assay; assay type: functional
HCC70 [5] = test: Synergistic antiproliferative activity against human HCC70 cells assessed as combination index at ED90 measured after 72 hrs in presence of docetaxel by celltiter-glo assay; assay type: functional
How it was run: (§2)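 Cells grown in RPMI 1640 with 10% heat-inactivated FBS at 37°C, 5% CO₂. Seeded at 2 to 3 × 10³ per well; drugs added 24 h later. […] Viability read as cellular ATP by CellTiter-Glo. CI calculated by Chou–Talalay from median-effect plots at ED50, ED75 and ED90.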

MCF7 [6] = test: Synergistic antiproliferative activity against human MCF7 cells assessed as combination index at ED50 measured after 72 hrs in presence of docetaxel by celltiter-glo assay; assay type: functional; how it was run: as §2
[7] = Toxicity in human HCC70 cells xenografted CB17/icr SCID mouse assessed as body weight loss at 120 mg/kg, po administered 3 times per week for 3 weeks starting 2 hrs post-lapatinib treatment and measured during compound dosing; assay type: organism-based; conditions: in vivo, 504 h; how it was run: as §1
HCC1954 = test: Synergistic antiproliferative activity against human HCC1954 cells assessed as combination index at ED50 treated 24 hrs prior to lapatinib and measured after 72 hrs by celltiter-glo assay; assay type: functional; conditions: time 96 hrs
[8] = target: RAC-alpha serine/threonine-protein kinase (Homo sapiens) (UniProt P31749); test: Inhibition of AKT in human HCC827 cells assessed as reduction in AKT phosphorylation at S473 residue at 5 umol/L measured after 5 hrs by Western blot analysis; assay type: cell-based; conditions: dose 5.0 µmol/L
Sequence of RAC-alpha serine/threonine-protein kinase (Homo sapiens) (P31749 whole entry): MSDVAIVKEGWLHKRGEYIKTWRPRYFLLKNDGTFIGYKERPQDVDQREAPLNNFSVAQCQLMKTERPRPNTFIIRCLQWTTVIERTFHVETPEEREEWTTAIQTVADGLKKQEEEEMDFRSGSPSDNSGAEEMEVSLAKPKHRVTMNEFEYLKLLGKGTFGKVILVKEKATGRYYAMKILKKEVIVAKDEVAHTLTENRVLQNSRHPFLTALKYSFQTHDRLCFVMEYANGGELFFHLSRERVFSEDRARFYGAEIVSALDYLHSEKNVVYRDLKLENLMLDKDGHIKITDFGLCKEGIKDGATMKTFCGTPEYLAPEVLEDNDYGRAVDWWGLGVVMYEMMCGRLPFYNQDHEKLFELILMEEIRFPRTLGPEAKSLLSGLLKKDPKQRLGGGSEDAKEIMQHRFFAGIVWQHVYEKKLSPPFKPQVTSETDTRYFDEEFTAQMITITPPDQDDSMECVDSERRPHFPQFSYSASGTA

MDA-MB-468 [9] = test: Synergistic antiproliferative activity against human MDA-MB-468 cells assessed as combination index at ED90 measured after 72 hrs in presence of lapatinib by celltiter-glo assay; assay type: functional
MCF7 [10] = test: Synergistic antiproliferative activity against human MCF7 cells assessed as combination index at ED75 measured after 72 hrs in presence of docetaxel by celltiter-glo assay; assay type: functional; how it was run: as §2
UMC-11 = test: Synergistic antiproliferative activity against human UMC-11 cells assessed as combination index at ED25 to ED90 measured after 72 hrs in presence of carboplatin by celltiter-glo assay; assay type: functional
MDA-MB-468 [11] = test: Synergistic antiproliferative activity against lapatinib pretreated human MDA-MB-468 cells assessed as combination index at ED90 measured after 72 hrs by celltiter-glo assay; assay type: functional
HCC827 = test: Synergistic antiproliferative activity against human HCC827 cells assessed as combination index at ED75 measured after 72 hrs in presence of erlotinib by celltiter-glo assay; assay type: functional; how it was run: as §2
BT-474 [12] = test: Synergistic antiproliferative activity against docetaxel pretreated human BT-474 cells assessed as combination index at ED50 measured after 72 hrs by celltiter-glo assay; assay type: functional
BT-474 [13] = test: Synergistic antiproliferative activity against human BT-474 cells assessed as combination index at ED75 measured after 72 hrs in presence of docetaxel by celltiter-glo assay; assay type: functional; how it was run: as §2
NCI-N87 = test: Synergistic antiproliferative activity against lapatinib pretreated human NCI-N87 cells assessed as combination index at ED50 measured after 72 hrs by celltiter-glo assay; assay type: functional
NCI-H460 [14] = test: Synergistic antiproliferative activity against human NCI-H460 cells assessed as combination index at ED50 measured after 72 hrs in presence of carboplatin by celltiter-glo assay; assay type: functional
Calu-6 = test: Synergistic antiproliferative activity against human Calu-6 cells assessed as combination index at ED90 measured after 72 hrs in presence of erlotinib by celltiter-glo assay; assay type: functional; how it was run: as §2
BT-474 [15] = test: Synergistic antiproliferative activity against docetaxel pretreated human BT-474 cells assessed as combination index at ED75 measured after 72 hrs by celltiter-glo assay; assay type: functional
NCI-H292 [16] = test: Synergistic antiproliferative activity against human NCI-H292 cells assessed as combination index at ED90 measured after 72 hrs in presence of erlotinib by celltiter-glo assay; assay type: functional
NCI-H23 = test: Synergistic antiproliferative activity against human NCI-H23 cells assessed as combination index at ED50 measured after 72 hrs in presence of erlotinib by celltiter-glo assay; assay type: functional
A2780 = test: Cell cycle arrest in human A2780 cells assessed as increase in accumulation of cells at sub-G1 phase measured after 72 hrs in presence of gemcitabine by propidium iodide staining based flow cytometry; assay type: functional
NCI-H292 [17] = test: Antitumor activity against human NCI-H292 cells xenografted in CD-1 mouse assessed as tumor growth suppression at 120 mg/kg, po administered 3 times per week for 2 weeks and measured twice a week during compound dosing by caliper method; assay type: functional, organism-based
How it was run: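 Female CD1-nude mice carried s.c. NCI-H292 cells in Matrigel/PBS and were randomized at 0.2 cm³, n = 5. […] MK-2206 (30% Captisol) was given 2 h later at 120 mg/kg po on days 0, 2, 4, 7, 9, 11, or at 360 mg/kg on days 0 and 7. Control received vehicle. Caliper volume twice weekly.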

[18] = target: RAC-alpha serine/threonine-protein kinase (Homo sapiens) (UniProt P31749); test: Inhibition of AKT in human A-431 cells assessed as reduction in PRAS40 phosphorylation at T246 residue at 5 umol/L measured after 5 hrs by Western blot analysis; assay type: cell-based; conditions: dose 5.0 µmol/L
How it was run: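 Cells were lysed in Tris-HCl pH 7.5, 150 mM NaCl, 1% Triton X-100 with protease and phosphatase inhibitors. Lysates were run on SDS-PAGE, transferred to nitrocellulose and probed with phospho-specific antibodies.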

NCI-H460 [19] = test: Synergistic antiproliferative activity against human NCI-H460 cells assessed as combination index at ED50 measured after 72 hrs in presence of camptothecin by celltiter-glo assay; assay type: functional
MDA-MB-231 = test: Synergistic antiproliferative activity against human MDA-MB-231 cells assessed as combination index at ED90 measured after 72 hrs in presence of docetaxel by celltiter-glo assay; assay type: functional; how it was run: as §2
HCC70 [20] = test: Synergistic antiproliferative activity against human HCC70 cells assessed as combination index at ED50 treated 24 hrs prior to lapatinib and measured after 72 hrs by celltiter-glo assay; assay type: functional; conditions: time 96 hrs

Cl.NC1(c2ccc(-c3nc4ccn5c(=O)[nH]nc5c4cc3-c3ccccc3)cc2)CCC1
CI75 (MDA-MB-468 [1]): 0.18 | Activity [2]: Non-Toxic | CI (NCI-H1993): 0.14 | CI75 (NCI-H460 [3]): 0.45 | CI75 (NCI-H460 [4]): 0.39 | CI90 (HCC70 [5]): 0.5 | CI50 (MCF7 [6]): 0.7 | Activity [7]: Non-Toxic | CI50 (HCC1954): 0.18 | inhibition [8]: Active | CI90 (MDA-MB-468 [9]): 0.16 | CI75 (MCF7 [10]): 0.5 | CI (UMC-11): 1.36 | CI90 (MDA-MB-468 [11]): 0.18 | CI75 (HCC827): 0.18 | CI50 (BT-474 [12]): 0.8 | CI75 (BT-474 [13]): 0.8 | CI50 (NCI-N87): 0.18 | CI50 (NCI-H460 [14]): 0.35 | CI90 (Calu-6): 0.13 | CI75 (BT-474 [15]): 0.5 | CI90 (NCI-H292 [16]): 0.28 | CI50 (NCI-H23): 0.32 | Activity (A2780): Dose-Dependent Effect | Activity (NCI-H292 [17]): inactive | inhibition [18]: Active | CI50 (NCI-H460 [19]): 0.39 | CI90 (MDA-MB-231): 0.7 | CI50 (HCC70 [20]): 0.18
